Experimental data as given in ChEMBL document CHEMBL1275441, “Effect of impaired renal function on the pharmacokinetics of tomopenem (RO4908463/CS-023), a novel carbapenem” (Antimicrob Agents Chemother, 2008).

How the values were obtained:
[1] = Total clearance in human with creatinine clearance of 30-49 ml/min at 1500 mg, iv administered as single dose measured after 60 mins; assay type: ADME, organism-based; conditions: in vivo
Method in brief: (§1)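 Eight subjects per CL_CR group (Cockcroft-Gault) received 1,500 mg i.v. over 60 min. Plasma was sampled predose and from 1 to 48 h, mixed with equal-volume 0.5 M MOPS pH 6.0, frozen at −70°C light-protected, and assayed by a validated method. Parameters were derived noncompartmentally from actual times, with T_max taken from raw data as a median and CL/V_ss as means ± SD.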

[2] = Renal clearance in human with creatinine clearance of => 80 ml/min at 1500 mg, iv administered as single dose after 24 hrs; assay type: ADME, organism-based, Kidney; conditions: in vivo, read-out: CL_renal (converted)
Method in brief: (§2)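 Single 1,500 mg i.v. infusion over 60 min, with 8 subjects per renal-function group (CL_CR by Cockcroft-Gault at screening). Urine was collected at 0–6, 6–12 and 12–24 h, volume and pH recorded, and aliquots mixed 1:1 with 0.5 M MOPS. Samples were frozen at −70°C, protected from light, and assayed by a validated method. CL_R = A_e24/AUC₂₄.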

[3] = Apparent half-life in human with creatinine clearance of =< 30 ml/min at 1500 mg, iv administered as single dose; assay type: ADME, organism-based; conditions: in vivo
Method in brief: (§3)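 Single 1,500 mg i.v. infusion over 60 min, eight subjects per renal-function group (creatinine clearance by Cockcroft-Gault at screening). Blood was sampled predose and at 1–48 h, and the plasma was stabilized 1:1 with 0.5 M MOPS pH 6.0, kept from light and frozen at −70°C. Parent and metabolite were measured by a validated bioanalytical method. Noncompartmental analysis: t1/2 = ln2/λz from ≥3 terminal points, Cmax/Tmax from raw data, ratio = AUC∞ metabolite/parent.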

[4] = Dose normalized excretion in human with creatinine clearance of => 80 ml/min at 1500 mg, iv administered as single dose after 24 hrs; assay type: ADME, organism-based; conditions: in vivo, read-out: Activity
Method in brief: (§4)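 After a single 1,500 mg i.v. infusion over 60 min, urine was collected 0–6, 6–12 and 12–24 h post-dose, with volume and pH recorded. Aliquots were mixed 1:1 with 0.5 M MOPS, protected from light and frozen at −70°C. Parent and metabolite were assayed by a validated method. CLR = Ae24/plasma AUC24. n = 8 per group, mean ± SD.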

[5] = test system: Homo sapiens; assay: Drug metabolism in human with creatinine clearance of =< 30 ml/min assessed as RO4957463 Tmax at 1500 mg, iv administered as single dose; assay type: ADME, organism-based; conditions: in vivo; method in brief: as §3
[6] = Total clearance in human with creatinine clearance of => 80 ml/min at 1500 mg, iv administered as single dose measured after 60 mins; assay type: ADME, organism-based; conditions: in vivo; method in brief: as §1
[7] = test system: Homo sapiens; assay: Drug metabolism in human with creatinine clearance of => 80 ml/min assessed as RO4957463 Cmax at 1500 mg, iv administered as single dose measured after 60 mins; assay type: ADME, organism-based; design: dose 1500 mg, route intravenous; conditions: in vivo, 1 h; method in brief: as §3
[8] = Renal clearance in human with creatinine clearance of 50-79 ml/min at 1500 mg, iv administered as single dose after 24 hrs; assay type: ADME, organism-based, Kidney; conditions: in vivo, read-out: CL_renal (converted); method in brief: as §2
[9] = Volume of distribution at steady state in human with creatinine clearance of 30-49 ml/min at 1500 mg, iv administered as single dose measured after 60 mins; assay type: ADME, organism-based; conditions: in vivo, read-out: Vdss; method in brief: as §1
[10] = test system: Homo sapiens; assay: Drug metabolism in human with creatinine clearance of 30-49 ml/min assessed as RO4957463 apparent half life at 1500 mg, iv administered as single dose; assay type: ADME, organism-based; conditions: in vivo; method in brief: as §3
[11] = Cmax in human with creatinine clearance of =< 30 ml/min at 1500 mg, iv administered as single dose measured after 60 mins; assay type: ADME, organism-based; design: dose 1500 mg, route intravenous; conditions: in vivo; method in brief: as §3
[12] = test system: Homo sapiens; assay: Drug metabolism in human with creatinine clearance of => 80 ml/min assessed as RO4957463 apparent half life at 1500 mg, iv administered as single dose; assay type: ADME, organism-based; conditions: in vivo; method in brief: as §3
[13] = Renal clearance in human with creatinine clearance of 30-49 ml/min at 1500 mg, iv administered as single dose after 24 hrs; assay type: ADME, organism-based, Kidney; conditions: in vivo, read-out: CL_renal (converted); method in brief: as §4
[14] = Apparent half-life in human with creatinine clearance of => 80 ml/min at 1500 mg, iv administered as single dose; assay type: ADME, organism-based; conditions: in vivo; method in brief: as §3
[15] = Apparent half-life in human with creatinine clearance of 50-79 ml/min at 1500 mg, iv administered as single dose; assay type: ADME, organism-based; conditions: in vivo; method in brief: as §3
[16] = Tmax in human with creatinine clearance of => 80 ml/min at 1500 mg, iv administered as single dose; assay type: ADME, organism-based; conditions: in vivo; method in brief: as §1
[17] = Dose normalized excretion in human with creatinine clearance of 50-79 ml/min at 1500 mg, iv administered as single dose after 24 hrs; assay type: ADME, organism-based; conditions: in vivo, read-out: Activity; method in brief: as §4
[18] = test system: Homo sapiens; assay: Drug metabolism in human with creatinine clearance of =< 30 ml/min assessed as RO4957463 AUC (infinity) at 1500 mg, iv administered as single dose measured after 60 mins; assay type: ADME, organism-based; design: dose 1500 mg, time infinity, route intravenous; conditions: in vivo, 1 h; method in brief: as §3
[19] = test system: Homo sapiens; assay: Ratio of RO4957463 AUC (infinity) to compound AUC (infinity) in human with creatinine clearance of => 80 ml/min at 1500 mg, iv administered as single dose measured after 60 mins; assay type: ADME, organism-based; conditions: in vivo, 1 h; method in brief: as §3
[20] = Cmax in human with creatinine clearance of 50-79 ml/min at 1500 mg, iv administered as single dose measured after 60 mins; assay type: ADME, organism-based; design: dose 1500 mg, route intravenous; conditions: in vivo; method in brief: as §3
[21] = Total clearance in healthy human at 700 mg, iv administered as single dose; assay type: ADME, organism-based; conditions: in vivo
[22] = test system: Homo sapiens; assay: Drug metabolism in human with creatinine clearance of =< 30 ml/min assessed as RO4957463 apparent half life at 1500 mg, iv administered as single dose; assay type: ADME, organism-based; conditions: in vivo; method in brief: as §3
[23] = AUC (infinity) in human with creatinine clearance of => 80 ml/min at 1500 mg, iv administered as single dose measured after 60 mins; assay type: ADME, organism-based; design: dose 1500 mg, time infinity, route intravenous; conditions: plasma; method in brief: as §3
[24] = test system: Homo sapiens; assay: Drug excretion in human with creatinine clearance of 50-79 ml/min at 1500 mg, iv administered as single dose after 24 hrs; assay type: ADME, organism-based; conditions: in vivo; method in brief: as §4
[25] = AUC (infinity) in human with creatinine clearance of 50-79 ml/min at 1500 mg, iv administered as single dose measured after 60 mins; assay type: ADME, organism-based; design: dose 1500 mg, route intravenous, time infinity; conditions: plasma; method in brief: as §3
[26] = AUC (infinity) in human with creatinine clearance of =< 30 ml/min at 1500 mg, iv administered as single dose measured after 60 mins; assay type: ADME, organism-based; design: dose 1500 mg, time infinity, route intravenous; conditions: plasma; method in brief: as §3
[27] = Tmax in human with creatinine clearance of 50-79 ml/min at 1500 mg, iv administered as single dose; assay type: ADME, organism-based; conditions: in vivo; method in brief: as §1
[28] = Cmax in human with creatinine clearance of 30-49 ml/min at 1500 mg, iv administered as single dose measured after 60 mins; assay type: ADME, organism-based; design: dose 1500 mg, route intravenous; conditions: in vivo; method in brief: as §3

SMILES: C[C@@H](O)[C@H]1C(=O)N2C(C(=O)O)=C(S[C@H]3C[C@@H](C(=O)N4CC[C@H](NC(=O)CNC(=N)N)C4)N(C)C3)[C@H](C)[C@H]12 [TOMOPENEM]
- clearance [1]: 51 mL/min
- CL renal at 24 h [2]: 77.2 mL/min
- half-life [3]: 7.94 h
- dose excreted at 24 h [4]: 57.4%
- Tmax [5]: 13.5 h
- clearance [6]: 135 mL/min
- Cmax [7]: 3.51 µg/mL
- CL renal at 24 h [8]: 61.3 mL/min
- Vd [9]: 17.2 L
- t1/2 [10]: 8.32 h
- Cmax [11]: 116 µg/mL
- t1/2 [12]: 2.98 h
- CL renal at 24 h [13]: 33 mL/min
- half-life [14]: 2.23 h
- half-life [15]: 3 h
- Tmax [16]: 1 h
- dose excreted at 24 h [17]: 72.6%
- AUC [18]: 490 µg·h/mL
- Ratio [19]: 0.1
- Cmax [20]: 106 µg/mL
- clearance [21]: 135 mL/min
- t1/2 [22]: 25.3 h
- AUC(0-inf) [23]: 191 µg·h/mL
- Activity [24]: 1090 mg
- AUC(0-inf) [25]: 304 µg·h/mL
- AUC(0-inf) [26]: 1040 µg·h/mL
- Tmax [27]: 1 h
- Cmax [28]: 100 µg/mL
